In PubChem BioAssay AID492966 (Southern Research Specialized Biocontainment Screening …, 2010):
Active and inactive are the calls of the source.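 How the source made its calls: active means compounds that block at least half of the virus-caused cell damage; inactive means the rest.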

System: HEp-2 RSV Long CPE inhibition, luminescence
Experiment: antiviral activity against RSV Long – cell-based, HEp-2, luminescence, synthesized compounds, set 3, dose response (AID 492966)
Summary of the method: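 Test system: RSV Long-infected HEp-2 cells | Probe or stimulus: RSV strain Long at multiplicity of infection 0.45 | Incubation: Compound and virus exposure six days at 37 °C | Technique: Luminescent CPE readout | Read-out basis: % CPE inhibition and IC50 from bounded 4-parameter fit | Control set: Uninfected cell-only wells and infected virus-only wells, per plate | Replicates: Triplicate wells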

Row | IC50 | SMILES
1 | 16.5 µM | Cc1ccccc1NC(=O)[C@@H]1CCCN1S(=O)(=O)c1cccc2cccnc12
2 | > 50 µM (inactive) | Cc1ccc(NC(=O)[C@@H]2CCCN2S(=O)(=O)c2cccc3cccnc23)cc1
3 | > 50 µM (inactive) | O=C(Nc1ccc(Cl)cc1Cl)[C@@H]1CCCN1S(=O)(=O)c1cccc2cccnc12
